Published values from different studies.
Lines come from different studies, so protocols differ.
Target: Ephrin type-B receptor 2 (EPHB2, Homo sapiens, UniProt P29323)
Sequence (P29323 19-1055, as in one of the studies): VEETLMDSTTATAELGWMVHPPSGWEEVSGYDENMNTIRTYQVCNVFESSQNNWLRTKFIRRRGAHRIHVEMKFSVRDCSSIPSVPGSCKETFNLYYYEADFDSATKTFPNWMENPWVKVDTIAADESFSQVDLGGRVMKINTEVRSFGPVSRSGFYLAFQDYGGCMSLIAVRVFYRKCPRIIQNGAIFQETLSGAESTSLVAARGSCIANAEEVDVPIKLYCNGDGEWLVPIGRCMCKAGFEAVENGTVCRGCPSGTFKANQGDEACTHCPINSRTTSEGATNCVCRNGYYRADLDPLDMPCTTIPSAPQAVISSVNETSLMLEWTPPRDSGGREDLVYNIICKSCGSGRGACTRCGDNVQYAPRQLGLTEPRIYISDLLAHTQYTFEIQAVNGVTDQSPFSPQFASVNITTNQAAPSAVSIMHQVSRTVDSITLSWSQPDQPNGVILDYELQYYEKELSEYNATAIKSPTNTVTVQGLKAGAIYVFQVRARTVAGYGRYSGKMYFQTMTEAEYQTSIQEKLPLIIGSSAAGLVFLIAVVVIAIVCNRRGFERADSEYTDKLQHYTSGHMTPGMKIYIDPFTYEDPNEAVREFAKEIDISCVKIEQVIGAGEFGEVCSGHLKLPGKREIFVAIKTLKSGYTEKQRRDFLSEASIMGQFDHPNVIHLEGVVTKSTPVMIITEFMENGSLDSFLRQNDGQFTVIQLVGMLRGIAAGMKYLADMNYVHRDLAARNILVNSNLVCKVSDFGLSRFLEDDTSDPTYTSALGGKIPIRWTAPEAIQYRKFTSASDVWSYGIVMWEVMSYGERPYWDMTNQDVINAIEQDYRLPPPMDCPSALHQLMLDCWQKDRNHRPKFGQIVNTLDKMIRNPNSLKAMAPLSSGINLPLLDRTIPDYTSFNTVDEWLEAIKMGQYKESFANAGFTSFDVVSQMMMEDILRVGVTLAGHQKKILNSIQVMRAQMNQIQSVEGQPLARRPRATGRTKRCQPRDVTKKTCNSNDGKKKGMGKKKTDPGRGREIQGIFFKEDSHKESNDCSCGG

Cn1cncc1[C@@](O)(COc1ccc(C#N)cc1-c1ccc(OC(F)(F)F)cc1)c1ccc(C#N)cc1
remaining binding (cell-free assay; competition with immobilised ligand; 1 µM): 100%

Cc1nn(C)cc1-c1nc2c(N3CCN(Cc4ccc(Cl)cc4)CC3)c(Cl)cnc2[nH]1
remaining binding (binding; competition with immobilised ligand; 1 µM): 100%

COc1ncccc1-c1cnn2ccc(N3CCN(C(=O)OC(C)C)CC3)nc12
remaining binding (binding; competition with immobilised ligand; 1 µM): 77%

N#CC1(c2ccccn2)CCN(Cc2cc(C(=O)O)c(=O)n3ccccc23)CC1
remaining binding (cell-free assay; competition with immobilised ligand; 1 µM): 100%

Cn1cc(-c2cc(F)cc(N3CCn4c(cc5c4CCCC5)C3=O)c2CO)cc(Nc2ccc(N3CCN(C4COC4)CC3)cn2)c1=O
inhibition (enzyme activity; inhibitor; 0.1 µM): 14%

CC(C)(C)c1cc(C=C(C#N)C#N)cc(Br)c1O
remaining activity (enzyme activity; inhibitor; 0.5 µM): 100%

Cn1cc(-c2cccc(N3CCc4c(sc5c4CC(C)(C)C5)C3=O)c2CO)cc(Nc2ccncn2)c1=O
inhibition (enzyme activity; inhibitor; 1 µM): 1%

O=c1[nH]c2ccccc2n1C1CCN(Cc2ccc(-c3[nH]c4cc5ncnc5cc4nc3-c3ccccc3)cc2)CC1
remaining signal (cell-free assay; 0.5 µM): 108%

COc1cc(Nc2ncc(F)c(Nc3ccc4c(n3)NC(=O)C(C)(C)O4)n2)cc(OC)c1OC
inhibition (binding; competition with immobilised ligand; 10 µM): 50%
